Assay results taken from ChEMBL document CHEMBL1140923, “Discovery of imidazo[1,2-b]thiazole derivatives as novel SIRT1 activators” (J Med Chem, 2009).

Columns and labels:
[1] = AUC in Sprague-Dawley rat at 100 mg/kg, po or 10 mg/kg, iv; format: ADME, organism-based; conditions: plasma
In short: (§1)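 Male Sprague-Dawley rats (250 g, 3 per dose group) received 100 mg/kg by oral gavage in 2% HPMC + 0.2% DOSS, or 10 mg/kg iv by tail vein in 10% ethanol/40% PEG/50% H2O. Blood was drawn at 0.033-24 h postdose for drug levels.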

Salmonella typhimurium = assay: Mutagenic activity in Salmonella Typhimurium TA98 in absence of S9 activation; format: toxicity, organism-based; conditions: salmonella enterica subsp. enterica serovar typhimurium
[2] = Cmax in Sprague-Dawley rat at 100 mg/kg, po or 10 mg/kg, iv; format: ADME, organism-based; conditions: in vivo; in short: as §1

O=C(Nc1ccccc1-c1cn2c(CN3CCNCC3)csc2n1)c1cnc2ccccc2n1
AUC [1]: 3700 ng·h/mL
Activity (Salmonella typhimurium): Non-toxic
Cmax [2]: 320 nM
